Hits are enriched below; roughly 9.6% of the tested compounds scored in any of these assays.
PMI activator – phosphomannose isomerase (human) activation; P34949; purified human PMI, coupled resazurin fluorescence, 20 min; stronger effect = higher value; 1 = vehicle control, 0 substrate-free wells; activation factor at 20 µM; 0.005% of 190,000 active;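 active = activation factor of 2 or more at 20 µM, relative to plate controls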
Target sequence (P34949 whole entry, looked up): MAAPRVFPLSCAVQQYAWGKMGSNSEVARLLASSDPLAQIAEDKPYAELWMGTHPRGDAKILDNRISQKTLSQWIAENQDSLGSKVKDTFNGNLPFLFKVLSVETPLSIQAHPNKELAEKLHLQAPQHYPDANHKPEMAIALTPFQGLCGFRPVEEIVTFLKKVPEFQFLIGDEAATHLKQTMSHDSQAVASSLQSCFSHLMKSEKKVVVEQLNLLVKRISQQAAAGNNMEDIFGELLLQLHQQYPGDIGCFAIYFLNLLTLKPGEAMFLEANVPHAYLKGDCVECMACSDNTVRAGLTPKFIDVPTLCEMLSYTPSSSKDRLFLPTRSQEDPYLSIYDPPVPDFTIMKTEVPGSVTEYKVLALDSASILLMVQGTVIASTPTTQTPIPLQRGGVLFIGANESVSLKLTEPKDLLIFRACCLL
HCT116 PTEN-null – growth suppressors of cells with PTEN tumor suppressor deletion. HCT116 PTEN-null viability, CellTiter-Glo, 60 h; stronger effect = lower value. viability, % at 10 µM. 1.2% of 140,000 active. AID 827;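 active = viability at or below a set limit, 4 SD under the median of all tested compounds, cut at about 3.7% in these data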;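 also: PTEN knockout HCT116 line with beta catenin targeted HCT116 as companion control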
PMI act satM6P – increases human PMI activity with near-saturating mannose 6-phosphate; activation factor at 20 µM; coupled PMI enzyme assay, resazurin fluorescence, 20 min; stronger effect = higher value; 1 = untreated enzyme, 0 = substrate-free blank; AID 1216; P34949; 0.34% of 190,000 active;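 active = activation factor of 2 or more at 20 µM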
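Test system: human phosphomannose isomerase with PGI, G6PDH, diaphorase coupling enzymes / Doses: 20 µM compound, 1% DMSO / Times: enzyme reaction with compound 20 min at room temperature / Measured by: Diaphorase-driven resazurin-to-resorufin fluorescence, excitation 544, emission 590 nm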
HCT116 bCat-KO – beta-catenin-lacking colon tumor cell growth suppression | HCT116 beta-catenin knockout viability, CellTiter-Glo, 60 h; stronger effect = lower value | viability, % at 10 µM | 1.5% of 140,000 active;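 active = viability at or under a set limit, the compound median less 4 SD, cut at about 6% in these data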;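 also: 0% = Hyamine 1622 control at 20 µM and 100% = untreated cell control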
L major viab – Leishmania major promastigote growth inhibition; Leishmania major promastigotes, resazurin fluorescence viability; inhibition, % at 10 µM; 9% of 200,000 active; AID 1063; in the data active = inhibition above about 50%;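 also: promastigotes grown with compound for 44 hours at 28 °C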
Numbers without * were called inactive; · = no result shown.

SMILES	PMI activator	HCT116 PTEN-null	PMI act satM6P	HCT116 bCat-KO	L major viab
O=C(NC(=S)N1CCN(c2ccc(Cl)cc2[N+](=O)[O-])CC1)c1cccs1	0.9	54	1	47	75*
C(=N\c1nc2ccccc2n1Cc1ccccc1)/c1cccs1	1	81	0.9	73	8
CCOC(=O)CSC1=C(C#N)C(c2ccc3c(c2)OCO3)CC(=O)N1 (stereo not drawn)	0.9	49	1.2	51	73*
O=C(CNC(=S)N(Cc1ccccc1)Cc1cccnc1)NC1CCCCC1	1	85	1	83	21
CN(c1ccccc1)S(=O)(=O)c1ccc(NC(=S)NC(=O)c2ccccc2)cc1	1	96	1	79	100*
O=C(Nc1ccc(C(=O)O)cc1)/C(=C/c1cccc(Br)c1)NC(=O)c1ccco1	1	·	1	·	-9
O=c1c2c3c(sc2nc2sc(CN4CCOCC4)cn12)CCCC3	0.8	108	0.9	103	5
O=C1c2cccc3cccc(c23)C(=O)N1c1nccs1	0.9	113	0.9	93	-2
O=C(C1CCN(Cc2ccc(Cl)cc2)CC1)N1CCN(C(c2ccccc2)c2ccccc2)CC1	0.9	13	1	13	88*
COC(=O)c1ccccc1OCCCCN1CC(C)OC(C)C1 (stereo not drawn)	1.1	93	1.1	92	88*
CC1(C)CC(=O)C2=C(C1)N1C(=C(C#N)C2c2ccc(Cl)cc2)N=C(N)c2ccccc21 (stereo not drawn)	0.9	13	0.8	18	66*
CCN1CCN(Cc2cccc(Oc3ccccc3)c2)CC1	0.9	70	1	66	97*
C=CCN1C2CCCC1CC(NC(=O)Nc1cccc(C(C)=O)c1)C2 (stereo not drawn)	1	103	1	94	-2
CC(C)CCNCC1OCc2ccccc2CO1	0.9	86	1	85	-3
CCc1ccc(C(C(=O)NC2CCCCC2)N(C(=O)CNC(=O)c2ccco2)c2cccnc2)cc1 (stereo not drawn)	·	·	·	·	-2
Cc1onc(-c2ccccc2)c1C(=O)NC(=S)NNC(=O)c1ccccc1O	1.1	12	1.2	13	67*
COc1cc(C(=O)Oc2cc(C)cc(C)c2)cc(OC)c1OC	0.9	96	0.9	88	-7
Cc1ccc(CSCC(=O)N2CCN(Cc3ccc4c(c3)OCO4)CC2)cc1	0.9	100	0.9	100	59*
CCC(Sc1nc(N)c(NC(=O)c2ccc(OC)c(OC)c2)c(=O)[nH]1)C(=O)OC (stereo not drawn)	0.8	89	0.9	94	-5
N#Cc1c(Cl)cccc1-n1ccnc1	1	92	1	91	-3
Cc1cc(OCCCn2ccnc2)cc(C(C)C)c1	1	·	1	·	78*
O=C(CCl)Nc1ccccc1Sc1ccc(Cl)cc1	1.1	2.5*	1	2.1*	16
Cc1cc(NC(=O)C2CCN(S(=O)(=O)c3cnc[nH]3)CC2)ccc1Br	0.9	97	0.9	96	2
COc1cc(C2C3=C(CCCC3=O)Nc3[nH]n(-c4ccccc4)c(=O)c32)cc(OC)c1OC (stereo not drawn)	1.5	·	1.5	·	-5
CCCc1ccc(-c2cc(C(=O)N/N=C/c3ccc([N+](=O)[O-])o3)c3ccccc3n2)cc1	1.4	13	1.4	19	100*
SMILES	PMI activator	HCT116 PTEN-null	PMI act satM6P	HCT116 bCat-KO	L major viab
COCCCNCCCCOc1cccc(Br)c1	1	94	1	79	99*
COCCn1nnnc1C(C(C)C)N1CCSCC1 (stereo not drawn)	1.2	·	1.1	·	-8
Cc1ccccc1NS(=O)(=O)c1cc(C(N)=O)ccc1C	0.9	88	1	85	-2
CCCCCCCCCCOC(=O)C[N+](C)(C)C/C=C(/C)Cl	0.9	87	0.8	87	100*
Cc1cc(S(=O)(=O)Nc2ccc3ccccc3c2)c(C)s1	0.8	23	0.9	14	7
COc1ccc(/C(O)=C/c2nc3ccccc3n(-c3ccccc3)c2=O)cc1	1	70	0.9	82	-4

Screening results as filed in PubChem.
